Usually viability stands for a read-out of living cells in per cent, often relative to untreated cells. What is called inhibition is the change of the read-out against control, counted positive when it falls.

The source of these data is PubChem BioAssay.

Test [1] can be described thus: S. cerevisiae growth inhibition in permissive medium (OD615), pilot counter-assay for S. cerevisiae lifespan shortening project, permissive growth control (AID 705;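 active = growth inhibition above 25% in both replicates, a cutoff set 3 SD above the mean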). To be noted: OD615, 24 h, at 10 µM, active compounds read high. Summed up: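 System: engineered DeaD yeast; Medium: permissive raffinose/galactose medium; Compound dosing: 10 µM single dose, 0.25% DMSO; Incubation: 4 h cell pre-growth, 24 h exposure at 30 °C; Technique: OD at 615 nm; Evaluation: growth inhibition from lowered OD615 after 24 h.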

Test [2] can be described thus: S. cerevisiae growth inhibition in restrictive medium, OD615, pilot screen, restrictive growth control, yeast lifespan reduction project (AID 706;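 active = growth inhibition above a set limit, 3 SD over mean compound inhibition, in both replicates, cut at about 43% in these data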;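 also: modified DeaD lifespan yeast strain shifted to restrictive glucose medium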). To be noted: OD615, 48 h, at 10 µM, active compounds read high. In outline:
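Material: modified S. cerevisiae; buffer or medium: CSMM-D glucose medium; doses: one concentration, 10 µM final, 0.25% DMSO; incubation: 48 h compound exposure at 30 °C; detection: optical density at 615 nm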

A short description of test [3]: doxorubicin toxicity protection in MRP-1 cells – H69AR cells, CellTiter-Glo, duplicate, MRP-1 activator project, pilot screen (AID 807).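 Also: compound pretreatment 18-22 h then 72 h combined with doxorubicin; 0% = doxorubicin alone and 100% = vehicle without doxorubicin.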 The settings on record: H69AR viability with doxorubicin, CellTiter-Glo luminescence; at 10 µM; active compounds read high.
Test [4] is described as follows: viability of HCT116 without oncogenic beta-catenin – human colon tumor cells, pilot screen (AID 823;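 active = cell viability at or below a set limit in both duplicate runs, the limit being the all-compound median minus 4 SD, cut at about 23% in these data, passing the limit was not always enough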;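 also: 0% = wells killed by 20 µM Hyamine and 100% = untreated DMSO cell wells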). The settings on record: HCT116 beta-catenin knockout viability, CellTiter-Glo, 60 h; at 10 µM; active compounds read low. In general terms: In ATP-based viability assays light output follows the ATP content of the culture.
Test [5] in a line: viability of PTEN-null HCT116 cells – cell-based, HCT116 clonal line, CellTiter-Glo, pilot screen (AID 824;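 active = viability at or below 27.92% in each of two runs, the all-compound median minus 4 SD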;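 also: 0% = 20 µM Hyamine control and 100% = vehicle cell control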). The settings on record: HCT116 PTEN-deleted viability, 60 h, at 10 µM, active compounds read low.
Test [6] can be described thus: RAM pathway blockade in budding yeast – dse1pr::URA3 reporter, 5-FOA selection, pilot screen (AID 869;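 active = inhibition over a set limit, the all-compound mean plus 3 SD, in both replicate runs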;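 also: 0% = DMSO wells with no growth and 100% = 10 µM 1-NA-PP1 with full growth; RAM network block rescues cells from 5-FOA so hits raise OD615 growth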). The settings on record: S. cerevisiae dse1pr::URA3 5-FOA growth, OD615, 2 d; at 10 µM; active compounds read high; strain carries analog-sensitive mutant Cbk1 kinase.
Test [7] can be described thus: RAM signaling pathway blockade in yeast – S. cerevisiae, Pdr1DBD-CYC8 efflux-inhibited sensitized strain, primary screen (AID 1298;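 active = RAM network inhibition above 8.4% in each of two replicates, 3 SD over the compound average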;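 also: 0% = DMSO untreated cells without growth and 100% = 10 µM 1-NA-PP1 full growth; higher means more yeast growth rescued from 5-FOA killing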). To be noted: S. cerevisiae cbk1-as DSE1-URA3 strain, 5-FOA growth OD615, 2 d; at 50 µM; active compounds read high.

Values without a mark were called inactive. Results filed as inconclusive are left out. Activity calls are given as the source filed them.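 The calls were made as follows, unless noted: active = viability increase at or above a cutoff of the median across tested compounds plus 3 SD (cut at about 8.5% in these data, passing the limit was not always enough); inconclusive = some gains above the cutoff, reason not given; inactive = the rest.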

On to `Cc1ccc(S(=O)(=O)Cc2ccc(C(=O)N3CCCCCC3)o2)cc1`, for which the figures for the growth inhibition in test [1] and in test [2] were -10.6% and -22.4%, respectively. Also, in test [3], the viability increase was -1.93%. For the same molecule, the viability in test [4] was 98.8%; in test [5], 96.2%. Also, the inhibition in test [6] is 1.73%. For the same molecule, in test [7], the RAM network inhibition was 8.33%.

For `COc1ccccc1N(CC(N)=O)S(=O)(=O)c1ccc(C)cc1`, the values for the growth inhibition in test [1] and in test [2] were 0.675% and -2.73%, respectively. In addition, the viability increase in test [3] was -1.48%. Also, the viability in test [4] is 98.2%; in test [5], 98%. For the same molecule, the inhibition in test [6] was 0.21%. Moreover, the RAM network inhibition in test [7] was 3.22%.

As for `COc1nc(Nc2ccc3c(c2)OCO3)nc(OC)n1`, the results for the growth inhibition in test [1] and in test [2] were -22% and -10.4%, respectively. Further, the viability increase in test [3] is -2.8%. The viability in test [4] is 102%; in test [5] it was 93.6%. Also, in test [6], the inhibition was 3.51%. Moreover, the RAM network inhibition in test [7] was 4.7%.

On to `CCC1CCCCN1C(=O)CSc1nnc(-c2cccc(Cl)c2)o1` (centres undefined), for which the growth inhibition in test [1] is 8.15%; in test [2], 46.1% (active). In test [3], the viability increase was -3.24%. In addition, the viability in test [4] was 86.8%; in test [5], 91.5%. Further, the inhibition in test [6] was 1.4%. Further, in test [7], the RAM network inhibition is 1.06%.

Regarding `CCCc1ccc2c(N)c(C#N)sc2n1`, the growth inhibition in test [1] is -9.88%; in test [2], 2.12%. In addition, the viability increase in test [3] is 0.61%. For the same molecule, the viability in test [4] was 111%; in test [5], 104%. Further, the inhibition in test [6] is 0.235%. In test [7], the RAM network inhibition was -0.37%.

Consider `COc1cccc(OCCn2c(C)c(/C=N/n3cnnc3)c3ccccc32)c1`, for which the values for the growth inhibition in test [1] and in test [2] were 4.55% and 1.59%, respectively. Further, in test [3], the viability increase is -2.88%. In addition, the viability in test [4] was 99.3%; in test [5], 87%. In test [6], the inhibition was 2.11%. Also, the RAM network inhibition in test [7] was 7.39%.

Take `Cc1cc(C)cc(NC(=O)CSc2nnc(-c3ccccc3)n2N)c1`: the growth inhibition in test [1] is 5.25%; in test [2] it was 7.08%. In addition, the viability increase in test [3] was -3.11%. For the same molecule, the viability is 98.1% in test [4] and 97.1% in test [5]. In test [6], the inhibition was 2.74%. The RAM network inhibition in test [7] is 4.66%.

With `Cc1cccc(NC(=O)Cn2cnc3sc(C)c(S(=O)(=O)N4CCC(C)CC4)c3c2=O)n1`, the values for the growth inhibition in test [1] and in test [2] were -9.9% and -17.3%, respectively. In test [3], the viability increase is -1.12%. Also, the viability is 95.2% in test [4] and 99.1% in test [5]. Besides, the inhibition in test [6] was 2.16%. Moreover, the RAM network inhibition in test [7] is 9.71%.

As for `Cc1c(Cl)cccc1NC(=O)CN1C(=O)CSc2ncccc21`, the growth inhibition in test [1] is -2.14%; in test [2] it was -0.53%. In test [3], the viability increase was -1.13%. For the same molecule, the viability in test [4] is 97.6%; in test [5], 89.5%. In addition, the inhibition in test [6] was -0.01%. Also, the RAM network inhibition in test [7] was -0.13%.

With `COc1ccc(CSc2nncn2N)cc1Br`, the growth inhibition was 8.95% in test [1] and 5.08% in test [2]. In addition, the viability increase in test [3] is -2.01%. The results for the viability in test [4] and in test [5] were 101% and 90.8%, respectively. The inhibition in test [6] is 1.08%. Further, the RAM network inhibition in test [7] is 0.88%.

As for `COCCCNC(=O)c1ccccc1Oc1ccccc1`, the growth inhibition in test [1] is -8.28%; in test [2], -2.05%. Besides, the viability increase in test [3] is -1.39%. Besides, the values for the viability in test [4] and in test [5] were 96.3% and 97%, respectively. Further, in test [6], the inhibition is 1.46%. Further, the RAM network inhibition in test [7] was 1.58%.

For `OCCn1c(SCCOc2ccccc2F)nc2ccccc21`, the growth inhibition in test [1] was -4.44%; in test [2], -1.06%. Further, in test [3], the viability increase is -3.24%. Moreover, the viability in test [4] was 91.5%; in test [5], 88.4%. Besides, the inhibition in test [6] was 2.67%. For the same molecule, in test [7], the RAM network inhibition was 2.71%.

For the molecule `CC1=C(C(=O)OCCOc2ccccc2)C(c2ccc(C)o2)C2=C(CC(C)(C)CC2=O)N1` (centres undefined), the growth inhibition was -17.6% in test [1] and -10.8% in test [2]. Also, the viability increase in test [3] was -0.88%. Moreover, the viability in test [4] is 78.2%; in test [5], 78.6%. For the same molecule, the inhibition in test [6] was 1.73%. In test [7], the RAM network inhibition was 7.5%.

As to `O=C(NCCN1CCN(c2cccc(Cl)c2)CC1)C1CCCN(S(=O)(=O)c2cnc[nH]2)C1` (centres undefined), the growth inhibition was 3.09% in test [1] and 3.15% in test [2]. The viability increase in test [3] is -1.5%. Moreover, the results for the viability in test [4] and in test [5] were 91.1% and 89.7%, respectively. Further, the inhibition in test [6] was 0.895%. Further, the RAM network inhibition in test [7] is 5.7%.

On to `O=C(NCCc1csc(-c2cccnc2)n1)c1cccs1`, for which the growth inhibition was 1.53% in test [1] and 4.78% in test [2]. For the same molecule, in test [3], the viability increase is -0.87%. Also, the viability is 103% in test [4] and 106% in test [5]. For the same molecule, in test [6], the inhibition was 1.27%. Besides, the RAM network inhibition in test [7] was 0.68%.

For the molecule `C=C(C)Cn1c(NCCC)nc2c1c(=O)n(C)c(=O)n2C`, the growth inhibition is -9.8% in test [1] and -3.75% in test [2]. Besides, the viability increase in test [3] was -0.51%. Moreover, the viability was 98% in test [4] and 95.2% in test [5]. Besides, in test [6], the inhibition was 2.74%. The RAM network inhibition in test [7] is 1.36%.

As for `CC1CCCN(c2ncnc3c2cnn3-c2ccc(Cl)cc2)C1` (centres undefined), the growth inhibition in test [1] was -6.17%; in test [2] it was -16.3%. Besides, the viability increase in test [3] was 0.48%. Moreover, the viability in test [4] was 76%; in test [5], 79.3%. Besides, in test [6], the inhibition was -1.04%. For the same molecule, the RAM network inhibition in test [7] is 4.37%.
